# Experimental data reported in article PMC5292677 (Leukemia, 2016).
# Test system: patients with myelofibrosis
# Assay: Phase I safety: drug-related adverse events, DLTs, tolerability
# Type: in vivo, human
# Outline: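 Design was 3+3 dose escalation of oral test compound QD (75–400 mg) or BID (100–400 mg) in 28-day cycles. AEs were graded by CTCAE v4.0 with causality, alongside labs, ECGs, vital signs and physical exams. A DLT was grade 4 cytopenia, other grade 3/4 hematologic toxicity, or grade 3/4 non-hematologic toxicity, excluding manageable GI events. The population was all patients dosed ≥1 time.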
# [1] = baseline platelet count <100 × 10^9/l
# [2] = baseline platelet count <100 × 10^9/l (n=16)
# [3] = baseline platelet count ⩾100 × 10^9/l
# [4] = baseline platelet count ⩾100 × 10^9/l (n=32)
smiles,measurement,setting,value
C[C@H](Nc1cc(-c2cnn(C)c2)cc(Nc2cnccn2)n1)c1ccc(F)cc1 [NS-018],Cases of anemia (grade 2),300 mg QD,1 case
same,Rate of discontinuations owing to AEs,300 mg QD,13%
same,"Drug-related anemia, Grade 1/2",300 mg QD (n=16),1 (6) n (%)
same,"Drug-related anemia, all grades",300 mg QD (n=16),1 (6) n (%)
same,"Drug-related diarrhea, all grade",300 mg QD (n=16),2 (13) n (%)
same,"Drug-related diarrhea, grade 3 or 4",300 mg QD (n=16),0 n (%)
same,"Drug-related dizziness, all grade",300 mg QD (n=16),3 (19) n (%)
same,"Drug-related dizziness, grade 3 or 4",300 mg QD (n=16),1 (6) n (%)
same,"Drug-related esophageal reflux, all grade",300 mg QD (n=16),1 (6) n (%)
same,"Drug-related esophageal reflux, grade 3 or 4",300 mg QD (n=16),0 n (%)
same,"Drug-related headache, all grade",300 mg QD (n=16),2 (13) n (%)
same,"Drug-related headache, grade 3 or 4",300 mg QD (n=16),0 n (%)
same,"Drug-related nausea, all grade",300 mg QD (n=16),0 n (%)
same,"Drug-related paresthesia, all grade",300 mg QD (n=16),1 (6) n (%)
same,"Drug-related paresthesia, grade 3 or 4",300 mg QD (n=16),0 n (%)
same,"Drug-related thrombocytopenia, Grade 1/2",300 mg QD (n=16),0 n (%)
same,"Drug-related thrombocytopenia, Grade 3",300 mg QD (n=16),2 (13) n (%)
same,"Drug-related thrombocytopenia, Grade 4",300 mg QD (n=16),1 (6) n (%)
same,"Drug-related thrombocytopenia, all grades",300 mg QD (n=16),3 (19) n (%)
same,"Drug-related vomiting, all grade",300 mg QD (n=16),1 (6) n (%)
same,"Drug-related vomiting, grade 3 or 4",300 mg QD (n=16),0 n (%)
same,"Drug-related weight increased, all grade",300 mg QD (n=16),0 n (%)
same,Drug-related grade 3 dyspnea,300 mg QD cohort,6%
same,Patients who discontinued owing to AEs (beyond DLT),400 mg BID,2 patients
same,"Drug-related anemia, Grade 1/2",400 mg BID (n=8),1 (13) n (%)
same,"Drug-related anemia, Grade 3",400 mg BID (n=8),1 (13) n (%)
same,"Drug-related anemia, Grade 4",400 mg BID (n=8),0 n (%)
same,"Drug-related anemia, all grades",400 mg BID (n=8),2 (25) n (%)
same,"Drug-related diarrhea, all grade",400 mg BID (n=8),1 (13) n (%)
same,"Drug-related diarrhea, grade 3 or 4",400 mg BID (n=8),0 n (%)
same,"Drug-related dizziness, all grade",400 mg BID (n=8),2 (25) n (%)
same,"Drug-related dizziness, grade 3 or 4",400 mg BID (n=8),1 (13) n (%)
same,"Drug-related esophageal reflux, all grade",400 mg BID (n=8),0 n (%)
same,"Drug-related headache, all grade",400 mg BID (n=8),1 (13) n (%)
same,"Drug-related headache, grade 3 or 4",400 mg BID (n=8),0 n (%)
same,"Drug-related nausea, all grade",400 mg BID (n=8),0 n (%)
same,"Drug-related paresthesia, all grade",400 mg BID (n=8),0 n (%)
same,"Drug-related thrombocytopenia, Grade 1/2",400 mg BID (n=8),0 n (%)
same,"Drug-related thrombocytopenia, Grade 3",400 mg BID (n=8),1 (13) n (%)
same,"Drug-related thrombocytopenia, Grade 4",400 mg BID (n=8),0 n (%)
same,"Drug-related thrombocytopenia, all grades",400 mg BID (n=8),1 (13) n (%)
same,"Drug-related vomiting, all grade",400 mg BID (n=8),0 n (%)
same,"Drug-related weight increased, all grade",400 mg BID (n=8),0 n (%)
same,DLT: grade 3 dizziness,400 mg BID cohort,1 patient
same,Tolerability as judged by the Safety Review Committee,"400 mg BID/QD, based on proportion of drug-related neurological AEs",intolerable
same,"Drug-related anemia, Grade 1/2",400 mg QD (n=4),1 (25) n (%)
same,"Drug-related anemia, all grades",400 mg QD (n=4),1 (25) n (%)
same,"Drug-related diarrhea, all grade",400 mg QD (n=4),1 (25) n (%)
same,"Drug-related diarrhea, grade 3 or 4",400 mg QD (n=4),0 n (%)
same,"Drug-related dizziness, all grade",400 mg QD (n=4),1 (25) n (%)
same,"Drug-related dizziness, grade 3 or 4",400 mg QD (n=4),0 n (%)
same,"Drug-related esophageal reflux, all grade",400 mg QD (n=4),0 n (%)
same,"Drug-related headache, all grade",400 mg QD (n=4),0 n (%)
same,"Drug-related nausea, all grade",400 mg QD (n=4),1 (25) n (%)
same,"Drug-related nausea, grade 3 or 4",400 mg QD (n=4),0 n (%)
same,"Drug-related paresthesia, all grade",400 mg QD (n=4),1 (25) n (%)
same,"Drug-related paresthesia, grade 3 or 4",400 mg QD (n=4),0 n (%)
same,"Drug-related thrombocytopenia, all grades",400 mg QD (n=4),0 n (%)
same,"Drug-related vomiting, all grade",400 mg QD (n=4),0 n (%)
same,"Drug-related weight increased, all grade",400 mg QD (n=4),1 (25) n (%)
same,"Drug-related weight increased, grade 3 or 4",400 mg QD (n=4),0 n (%)
same,Recommended phase II dose (RP2D),"QD, oral",300 mg
same,Additional patients (beyond DLT) who discontinued owing to AEs,all cohorts,7 patients
same,Dose reduction owing to dizziness,all cohorts,4 n
same,Patients with dose reductions owing to AEs,all cohorts,11 patients
same,Patients with dose-limiting toxicities (DLTs),all cohorts (n=48),2 patients
same,Treatment discontinuation because of AEs,"all cohorts (n=48), data cutoff 21 July 2015",8 n
same,"Drug-related anemia, Grade 1/2",all dose cohorts (n=48),4 (8) n (%)
same,"Drug-related anemia, Grade 3",all dose cohorts (n=48),3 (6) n (%)
same,"Drug-related anemia, Grade 4",all dose cohorts (n=48),0 n (%)
same,"Drug-related anemia, all grades",all dose cohorts (n=48),7 (15) n (%)
same,"Drug-related diarrhea, all grade",all dose cohorts (n=48),7 (15) n (%)
same,"Drug-related diarrhea, grade 3 or 4",all dose cohorts (n=48),0 n (%)
same,"Drug-related dizziness, all grade",all dose cohorts (n=48),11 (23) n (%)
same,"Drug-related dizziness, grade 3 or 4",all dose cohorts (n=48),3 (6) n (%)
same,"Drug-related esophageal reflux, all grade",all dose cohorts (n=48),3 (6) n (%)
same,"Drug-related esophageal reflux, grade 3 or 4",all dose cohorts (n=48),0 n (%)
same,"Drug-related headache, all grade",all dose cohorts (n=48),3 (6) n (%)
same,"Drug-related headache, grade 3 or 4",all dose cohorts (n=48),0 n (%)
same,"Drug-related nausea, all grade",all dose cohorts (n=48),9 (19) n (%)
same,"Drug-related nausea, grade 3 or 4",all dose cohorts (n=48),1 (2) n (%)
same,"Drug-related paresthesia, all grade",all dose cohorts (n=48),4 (8) n (%)
same,"Drug-related paresthesia, grade 3 or 4",all dose cohorts (n=48),1 (2) n (%)
same,"Drug-related thrombocytopenia, Grade 1/2",all dose cohorts (n=48),5 (10) n (%)
same,"Drug-related thrombocytopenia, Grade 3",all dose cohorts (n=48),5 (10) n (%)
same,"Drug-related thrombocytopenia, Grade 4",all dose cohorts (n=48),3 (6) n (%)
same,"Drug-related thrombocytopenia, all grades",all dose cohorts (n=48),13 (27) n (%)
same,"Drug-related vomiting, all grade",all dose cohorts (n=48),3 (6) n (%)
same,"Drug-related vomiting, grade 3 or 4",all dose cohorts (n=48),0 n (%)
same,"Drug-related weight increased, all grade",all dose cohorts (n=48),4 (8) n (%)
same,"Drug-related weight increased, grade 3 or 4",all dose cohorts (n=48),0 n (%)
same,"Drug-related anemia, all grades",all patients (n=48),15%
same,"Drug-related anemia, grade 3/4",all patients (n=48),6%
same,Drug-related dizziness,all patients (n=48),23%
same,Drug-related nausea,all patients (n=48),19%
same,"Drug-related thrombocytopenia, all grades",all patients (n=48),27%
same,"Drug-related thrombocytopenia, grade 3/4",all patients (n=48),17%
same,"Drug-related thrombocytopenia, all grades",[1],44%
same,"Drug-related thrombocytopenia, grade 3/4",[1],38%
same,"Drug-related thrombocytopenia, Grade 1/2",[2],1 (6) n (%)
same,"Drug-related thrombocytopenia, Grade 3",[2],3 (19) n (%)
same,"Drug-related thrombocytopenia, Grade 4",[2],3 (19) n (%)
same,"Drug-related thrombocytopenia, all grades",[2],7 (44) n (%)
same,"Drug-related thrombocytopenia, all grades",[3],19%
same,"Drug-related thrombocytopenia, grade 3/4",[3],6%
same,"Drug-related thrombocytopenia, Grade 1/2",[4],4 (13) n (%)
same,"Drug-related thrombocytopenia, Grade 3",[4],2 (6) n (%)
same,"Drug-related thrombocytopenia, Grade 4",[4],0 n (%)
same,"Drug-related thrombocytopenia, all grades",[4],6 (19) n (%)
same,Grade 4 neurologic events,during the study,No grade 4 neurologic events
